In ChEMBL document CHEMBL1152758, “Synthesis and cytotoxic activity of new azepino[3',4':4,5]pyrrolo[2,1-a]isoquinolin-12-ones” (Bioorg Med Chem, 2009):

What was measured:
[1] = tested on: PC-3; assay: Cytotoxicity against human PC3 cells after 48 hrs by SRB assay; assay type: functional, cell-based; conditions: PC-3, 48 h
Procedure, shortened: (§1)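 SRB protein-staining microculture growth assay following the Monks method. Cells were detached with 0.1% (w/v) trypsin-EDTA, counted by hemocytometer and diluted in complete medium to 5 × 10⁴ cells/mL (K-562, MCF-7), 7.5 × 10⁴ cells/mL (U-251, PC-3) or 10 × 10⁴ cells/mL (HCT-15). DMSO stocks were tested at 100, 31, 10, 3.1 and 1. After 48 h, cells were fixed in situ with 50% TCA for 60 min at 4 °C. IC50 is the mean of three experiments.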

[2] = tested on: U-251; assay: Cytotoxicity against human U251 cells after 48 hrs by SRB assay; assay type: functional, cell-based; conditions: U-251, 48 h; procedure, shortened: as §1
[3] = tested on: K562; assay: Cytotoxicity against human K562 cells after 48 hrs by SRB assay; assay type: functional, cell-based; conditions: K562, 48 h; procedure, shortened: as §1
[4] = tested on: HCT-15; assay: Cytotoxicity against human HCT15 cells after 48 hrs by SRB assay; assay type: functional, cell-based; conditions: HCT-15, 48 h; procedure, shortened: as §1
[5] = tested on: MCF7; assay: Cytotoxicity against human MCF7 cells after 48 hrs by SRB assay; assay type: functional, cell-based; conditions: MCF7, 48 h; procedure, shortened: as §1
[6] = Inhibition of Marthasterias glacialis oocyte CDK1/Cyclin B
[7] = target: Cyclin-dependent kinase 5/CDK5 activator 1 (Homo sapiens, UniProt Q00535); assay: Inhibition of recombinant CDK5/p25 expressed in Escherichia coli
[8] = target: Glycogen synthase kinase-3 beta (Homo sapiens, UniProt P49841); assay: Inhibition of GSK3-beta expressed in Sf9 cells
Chain of Glycogen synthase kinase-3 beta (P49841 whole entry): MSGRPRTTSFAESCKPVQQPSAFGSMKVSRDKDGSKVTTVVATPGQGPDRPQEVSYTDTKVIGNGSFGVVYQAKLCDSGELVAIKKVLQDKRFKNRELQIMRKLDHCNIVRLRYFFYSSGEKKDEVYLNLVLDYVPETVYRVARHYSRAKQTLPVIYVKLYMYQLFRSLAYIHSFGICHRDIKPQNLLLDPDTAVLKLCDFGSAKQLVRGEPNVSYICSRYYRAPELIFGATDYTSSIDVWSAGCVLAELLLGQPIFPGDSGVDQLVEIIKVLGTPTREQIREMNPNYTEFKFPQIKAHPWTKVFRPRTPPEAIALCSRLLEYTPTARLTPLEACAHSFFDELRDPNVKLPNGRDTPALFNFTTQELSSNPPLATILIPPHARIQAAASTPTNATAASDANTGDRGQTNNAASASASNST

Chain of Cyclin-dependent kinase 5/CDK5 activator 1 (Q00535 whole entry): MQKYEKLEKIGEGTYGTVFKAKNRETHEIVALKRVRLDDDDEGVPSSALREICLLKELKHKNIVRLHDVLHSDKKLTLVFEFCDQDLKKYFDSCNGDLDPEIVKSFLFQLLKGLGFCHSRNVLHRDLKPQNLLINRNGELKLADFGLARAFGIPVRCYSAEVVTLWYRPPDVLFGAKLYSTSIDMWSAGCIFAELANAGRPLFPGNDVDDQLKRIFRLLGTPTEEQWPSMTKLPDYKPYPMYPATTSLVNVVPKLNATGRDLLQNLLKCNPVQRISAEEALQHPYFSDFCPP
Chain of Cyclin-dependent kinase 5/CDK5 activator 1 (Q15078 whole entry, further chain): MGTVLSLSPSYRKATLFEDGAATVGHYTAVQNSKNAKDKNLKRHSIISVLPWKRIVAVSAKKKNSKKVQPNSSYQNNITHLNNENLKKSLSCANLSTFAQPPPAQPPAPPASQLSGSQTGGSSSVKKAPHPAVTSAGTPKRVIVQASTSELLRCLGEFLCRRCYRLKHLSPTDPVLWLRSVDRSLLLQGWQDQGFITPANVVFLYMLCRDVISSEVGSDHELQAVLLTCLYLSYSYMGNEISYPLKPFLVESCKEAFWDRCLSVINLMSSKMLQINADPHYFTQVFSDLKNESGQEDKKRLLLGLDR

IC50 [6] [µM]	IC50 [7] [µM]	IC50 [8] [µM]	SMILES	IC50 [1] [µM]	IC50 [2] [µM]	IC50 [3] [µM]	IC50 [4] [µM]	IC50 [5] [µM]
> 10	> 10	> 10	CC1(C)CNC(=O)c2cc3n(c2C1)CCc1cc(Br)ccc1-3	33.6	18.1	36.1	25.6	43.1
			COc1ccc2c(c1)CCn1c-2cc2c1CC(C)(C)CNC2=O	> 100	> 100	> 100	> 100	> 100
			CC1(C)CNC(=O)c2cc(-c3ccc([N+](=O)[O-])cc3)n(-c3ccc(Cl)cc3)c2C1	17.4	28.8	15.1	20	51.7
			CC1(C)CNC(=O)c2cc3n(c2C1)CCc1cc(Cl)ccc1-3	> 100	> 100	> 100	39.6	> 100
			CC1(C)CNC(=O)c2cc3n(c2C1)CCc1ccccc1-3	> 100	> 100	> 100	> 100	> 100
			CC1(C)CC(=O)c2cc3n(c2C1)CCc1cc(Br)ccc1-3	50.6	53.3	23.9	36	35
			COc1ccc2c(c1)CCn1c-2cc2c1CC(C)(C)CC2=O	> 100	> 100	57.5	> 100	> 100
			CC1(C)CC(=O)c2cc3n(c2C1)CCc1cc(Cl)ccc1-3	> 100	> 100	10.2	24.8	41.8
			CC1(C)CNC(=O)c2cc(-c3ccc([N+](=O)[O-])cc3)n(-c3ccc(Br)cc3)c2C1	21.1	25.6	> 100	> 100	> 100
> 10	> 10	> 10	CC1(C)CNC(=O)c2cc3n(c2C1)CCc1cc(F)ccc1-3	> 100	> 100	33.7	> 100	54.5
			CC1(C)CC(=O)c2cc3n(c2C1)CCc1ccccc1-3	> 100	> 100	36.8	> 100	> 100
> 10	> 10	> 10	CC1(C)CNC(=O)c2cc3n(c2C1)CCc1cc([N+](=O)[O-])ccc1-3	25.8	> 100	> 100	29.5	43.1
			CC1(C)CC(=O)c2cc3n(c2C1)CCc1cc([N+](=O)[O-])ccc1-3	> 100	> 100	73.7	16.7	> 100
			CC1(C)CC(=O)c2cc3n(c2C1)CCc1cc(F)ccc1-3	> 100	> 100	27.2	65.5	> 100
			O=C1Cc2c([nH]c3ccc([N+](=O)[O-])cc23)-c2ccccc2N1 [ALSTERPAULLONE]	1.12	0.68	1.58	0.62	1.24
			O=C1Cc2c([nH]c3ccc(Br)cc23)-c2ccccc2N1 [KENPAULLONE]	> 100	> 100	> 100	23.9	> 100
